Screening data deposited in PubChem by several laboratories.
This is a sample that favours compounds with a hit; in the whole collection about 3.9% have one here.
697 NFkB inh – inhibitors of PMA/ionomycin-induced NF-kB reporter, 697 cells, primary screen, B-cell NF-kB inhibitor project, cell-based, luminescence, uHTS; 697 B-cell NF-kB luciferase reporter, 16 h; inhibition, % at 4 µM; hit rate 0.33% among 330,000; AID 435022, 2010; in the data active = inhibition above about 35%
CHOP inh – inhibitors of CHOP promoter induction, primary screen, cell-based, unfolded protein response, luciferase reporter; CHO-K1 CHOP-promoter luciferase, tunicamycin-induced, 15-18 h; inhibition, % at 10 µM; hit rate 3.8% among 220,000; AID 2732, 2010;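 active = compounds that reduced the stress-induced luciferase reporter signal by more than about 70% of percent inhibition, limit read from the data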;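 note: 0% = tunicamycin plus vehicle and 100% = wells without tunicamycin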
UPR CHOP act – activators of apoptotic CHOP UPR arm, primary screen, cell-based, CHO-CHOP luciferase reporter, luminescence, uHTS; AID 449763, 2010; hit rate 0.34% among 330,000; UPR activation; percent of tunicamycin response over DMSO baseline; activation, % at 10 µM;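 active = at 10 µM dose, activation of 40% or more, normalized to positive control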;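 note: 100% = tunicamycin at 10 µg/mL and 0% = DMSO alone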
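System: CHO-CHOP luciferase reporter cell line; amount: 500 cells/well; buffer or medium: F12 medium containing 10% fetal bovine serum; incubation: 6 h compound exposure at 37 °C after overnight seeding; measured by: luciferase luminescence after 10 min with Steady-Glo reagent; evaluation: % reporter activation, DMSO baseline versus tunicamycin full activation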
Gli-Sufu antag – Gli-Sufu pathway antagonists, primary screen, luciferase luminescence, Sufu-KO-LIGHT cells, uHTS; inhibition, % at 5 µM; AID 588413, 2011; Sufu-KO-LIGHT fibroblasts, Gli luciferase reporter luminescence; hit rate 0.74% among 340,000;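 active = inhibition above about 55%, limit read from the data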;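 note: 0% = DMSO-treated cells and 100% = wells with medium but no cells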
XBP1 UPR activ – activators of adaptive XBP1 UPR arm, primary screen, cell-based, CHO-XBP1 luciferase reporter, luminescence, uHTS; hit rate 0.33% among 330,000; AID 463104, 2010; activation, % at 20 µM; IRE1-XBP1 UPR activation; percent of tunicamycin response, DMSO as zero;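 active = versus positive control, 20 µM dose yields 30% or more activation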;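 note: 100% = tunicamycin at 10 µg/mL and 0% = DMSO only wells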
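Assay system: CHO-XBP1 luciferase reporter cells; Schedule: 6 h treatment, 37 °C; Detection: glow luminescence from Steady-Glo reagent; Benchmarks: high control tunicamycin 10 µg/mL final, low control DMSO vehicle only.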
Jurkat NFkB inh – inhibitors of induced NF-kB luciferase reporter, primary screen, TCR NF-kB activation inhibitor project, cell-based, luminescence, uHTS. Jurkat, PMA/ionomycin-induced NF-kB luciferase reporter. inhibition, % at 4 µM. hit rate 0.53% among 330,000; in the data active = inhibition above about 50%
Jurkat NFkB conf – PMA/ionomycin-induced NF-kB reporter inhibitors, Jurkat retest, confirmation, T-cell NF-kB inhibitor project, cell-based, luminescence, single concentration; shares compounds with Jurkat NFkB inh; Jurkat NF-kB luciferase, 16 h; inhibition, % at 4 µM; hit rate 27% among 2,700;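 active = inhibition reaching about 45% at 4 µM in either replicate, limit read from the data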;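 note: plate controls were PMA/ionomycin stimulated DMSO wells for no effect and unstimulated DMSO wells for full effect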
Numbers without * were called inactive; . = not tested or not shown.

SMILES | 697 NFkB inh | CHOP inh | UPR CHOP act | Gli-Sufu antag | XBP1 UPR activ | Jurkat NFkB inh | Jurkat NFkB conf
c1csc(-c2nnc(-c3ccc(N4CCOCC4)cc3)o2)c1 | -242 | -22 | -3 | -123 | -3 | -151 | -63
O=C(COc1ccc(S(=O)(=O)NCc2ccccc2)cc1)NCc1cccnc1 | 10 | . | 1 | 7 | 0 | -2 | .
O=C(Cc1ccc(-c2ccccc2)cc1)NCc1ccccc1 | -25 | 46 | 4 | 24 | 10 | 62* | 47
Cc1c(C(=O)OCCOC(C)C)[nH]c2c1C(=O)CC(c1ccco1)C2 (configuration not stated) | -18 | . | -2 | 54 | 14 | 60* | 36
COc1ccc(NC(=O)CCNC(=O)C2CCN(S(=O)(=O)c3ccc(OC)cc3)CC2)cc1 | 18 | . | 0 | -6 | -1 | 7 | .
O=C(CN1C(=O)/C(=C\c2cccc(F)c2)Oc2ccccc21)N1CCN(c2ccccn2)CC1 | -14 | 18 | 1 | 6 | 0 | -7 | .
Cc1ccc2nc(C(F)(F)F)c(C#N)c(N)c2c1 | -49 | 54 | -2 | -8 | -3 | 24 | .
Cc1ccc(NC(=O)CSc2nc(-c3ccco3)cc(C(F)(F)F)n2)cc1C | -45 | 68 | 1 | 7 | 1 | 71* | 49*
COc1ccccc1C1c2ccc3ccccc3c2Oc2ncn(CCN(C)C)c(=N)c21 (configuration not stated) | 7 | . | 2 | 8 | 3 | 78* | 13
Oc1ccc(C2=NNC(=NCc3ccc4c(c3)OCO4)SC2)c(O)c1 | -51 | 19 | 4 | -19 | 6 | 52* | 16
COc1ccc(N2CC(C(=O)NCc3n[nH]c(=O)c4ccccc34)CC2=O)cc1 (configuration not stated) | 20 | . | 0 | 11 | -3 | 19 | .
Cc1ccc(C(c2ccc(C)c(C)c2)C(O)C2OC(=O)C(O)C2O)cc1C (configuration not stated) | . | . | . | -1 | . | . | .
O=C1CCCN1CCCNc1nc2c(S(=O)(=O)c3ccccc3)nnn2c2ccc(Cl)cc12 | 14 | . | 3 | -6 | -2 | 18 | .
O=[N+]([O-])c1c(NCCCO)cc(N2CCCCCC2)c2nonc12 | 6 | . | 0 | 6 | -2 | -5 | .
CCc1ccc(-c2cc(C)no2)cc1S(=O)(=O)N1CCN(c2ccccc2)CC1 | -65 | . | 4 | 5 | -7 | 53* | 7
O=C(Sc1cccc2cccnc12)c1ccc(F)cc1 | -151 | 91* | 69* | . | -3 | 101* | 60*
CCOc1ccc(OCc2ccc(C(=O)N3CCCC3)o2)cc1 | -41 | -47 | 2 | -38 | -3 | -14 | .
Cc1cc2c(s1)c1cnn(-c3ccccc3)c(=O)c1n2C | 3 | . | 2 | 0 | -3 | -18 | .
C=CCNc1nc(Nc2ccc([N+](=O)[O-])cc2)nc(OC)n1 | -22 | 12 | 0 | -25 | 6 | -14 | .
COc1cccc(N2CCN(C(=O)c3[nH]c(C)c(C(C)=O)c3C)CC2)c1 | -35 | . | 1 | 0 | 0 | 55* | 11
CC(C)C1Nc2ccc(C(=O)NCCCN3CCOCC3)cc2NC1=O (configuration not stated) | 11 | . | 2 | 18 | 1 | 7 | .
COc1ccccc1Nc1c2c(nc3ccccc13)CCC2 | -52 | . | 0 | . | 1 | 52* | 25
CC(=O)c1cccc(NC(=O)CN(C)S(=O)(=O)c2ccc3c(c2)CC(C)N3C(C)=O)c1 (configuration not stated) | 10 | . | 3 | 0 | -4 | 7 | .
CC(C)(C)C(=O)Cn1ncc(Cl)c(Cl)c1=O | . | -68 | . | -4 | . | . | .
O=C(NCCOc1ccccc1)c1cc([N+](=O)[O-])ccc1N1CCOCC1 | -66 | . | -1 | . | -1 | 60* | 57*
